TRAIL sens C8 = caspase-8 TRAIL sensitization | NB7+C8 cells + TRAIL, ATPlite viability luminescence | inhibition (viability loss, TRAIL sensitization), % at 10 µM | 360,000 compounds, 1% hits;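 active = compounds causing at least 50% loss of cell viability in the single-dose screen, relative to plate controls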
FLuc inhib CS = counter-screen for luciferase assay inhibitors: firefly luciferase inhibition; AID 1006; inhibition, % at 10 µM; ATPLite firefly luciferase biochemical luminescence, 10 min; 200,000 compounds, 1.5% hits;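 active = inhibition above about 50% when tested at 10 µM, limit read from the data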
Target sequence (P08659 whole entry, looked up): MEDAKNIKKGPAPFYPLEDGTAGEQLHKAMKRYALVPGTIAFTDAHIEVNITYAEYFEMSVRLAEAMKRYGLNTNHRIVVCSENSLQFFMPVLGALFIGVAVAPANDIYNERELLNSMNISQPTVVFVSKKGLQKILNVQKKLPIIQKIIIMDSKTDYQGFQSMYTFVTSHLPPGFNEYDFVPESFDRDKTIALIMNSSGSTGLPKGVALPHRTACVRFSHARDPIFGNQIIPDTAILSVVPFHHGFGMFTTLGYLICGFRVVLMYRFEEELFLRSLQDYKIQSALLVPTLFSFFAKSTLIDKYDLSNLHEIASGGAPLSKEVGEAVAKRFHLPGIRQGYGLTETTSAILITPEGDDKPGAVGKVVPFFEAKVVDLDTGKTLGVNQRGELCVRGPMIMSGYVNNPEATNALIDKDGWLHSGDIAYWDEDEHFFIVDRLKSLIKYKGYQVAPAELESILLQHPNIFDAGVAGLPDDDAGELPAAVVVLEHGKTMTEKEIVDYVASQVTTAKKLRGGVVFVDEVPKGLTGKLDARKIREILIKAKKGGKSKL
FLuc stim CS = firefly luciferase counter-screen for stimulation assays; ATPlite luciferase biochemical, luminescence, 10 min; 0 = ATP-free wells, 1 = DMSO control; 200,000 tested, under 10 active; P08659; activation factor at 10 µM;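 active = luciferase activation factor, scaled between plate controls, of at least 2 with compound at 10 µM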
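Material: Luciferase/luciferin reagent mix; Doses: test compounds dosed from 2 mM stocks in 100% DMSO; Schedule: 10 min incubation after luciferase reagent addition, room temperature; Measured by: luminescence from luciferase reaction; Read-out: luminescence gain marking luciferase activators.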
PPC-1+TRAIL kill = compounds killing PPC-1 cancer cells with TRAIL present (potentiator screen, no TRAIL-free arm); PPC-1 cells + TRAIL, ATPLite viability luminescence; AID 1443; cell killing (% activity), % at 4 µM or 5 µM; 220,000 compounds, 0.41% hits;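 active = cell killing above 50% in the first pass at 4 µM, then a duplicate retest at 5 µM averaging 50% or more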
MIN6 prolif = induces beta-cell replication in MIN6 cells; 330,000 compounds, 0.29% hits; MIN6 cells proliferation, ATPlite luminescence, 48 h; cells starved in 0.2% serum; 100% = growth in 10% serum; AID 2380; proliferation, % at 10 µM;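 active = compounds whose signal lies at least 3.5 SD above the mean of all wells on their plate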
hiPSC survival = enhancers of human iPSC single-cell survival | hiPSC single-cell survival, ATPlite luminescence; 100% = ROCK inhibitor wells, 0% = DMSO | 360,000 compounds, 0.044% hits | survival enhancement, % at 20 µM; in the data active = survival enhancement above about 18%;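 note: cells exposed to compounds for 16 hours before the ATP read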
Numbers stand for hits; - = inactive; . = no result given; ! = a repeat was not active. A selection: hits, their analogues and other compounds. The true share with any hit is near 1.8%.

SMILES	TRAIL sens C8	FLuc inhib CS	FLuc stim CS	PPC-1+TRAIL kill	MIN6 prolif	hiPSC survival
CN(C)c1ccc(NC(=O)c2sc(SCC(=O)Nc3nccs3)nc2N)cc1	-	55	-	-	-	-
CCCCCCn1c(=O)n2n(c1=O)C[C@]1(OC(=O)Nc3c(C)noc3C)CN(S(=O)(=O)c3ccc(C)cc3)C[C@]1(O)C2	-	.	.	.	.	-
Cc1c(NC(=O)c2cc(S(=O)(=O)N3CCCCC3)ccc2Cl)c(=O)n(-c2ccccc2)n1C	-	.	.	.	-	-
CCC(O)c1nc2ccccc2n1CCc1ccccc1 (centres undefined)	-	.	.	.	-	-
CCN1CCN(c2ncnc3sc(C)c(-c4ccccc4)c23)CC1	-	.	.	.	-	-
COc1ccc([N+](=O)[O-])cc1NS(=O)(=O)c1cc(C(=O)NCc2cccnc2)ccc1Cl	-	.	.	.	-	-
COc1ccc(CNC(=O)Cc2ccc(NC(=O)C3=C(C)OCCS3)cc2)cc1	71	.	.	.	-	-
COc1ccc(C(=O)O/N=C(/C)c2cccs2)cc1	-	95.9	-	-	-	-
Cc1ccc(NC(=S)c2nc3ccccc3[nH]2)c(C)c1	73	85	-	-	-	-
Cc1ccc(/C=C/C(=O)N2CCc3ccccc32)o1	-	75	-	-	-	-
CCCCOc1cccc(-c2cc(C(=O)NNC(=S)NCC)c3ccccc3n2)c1	-	-	-	-	-	-
O=C(Nc1ccncc1)c1cc(S(=O)(=O)N2CCCC2)ccc1Cl	-	.	.	.	-	46.9
O=C(Nc1cccc(OC(F)(F)F)c1)c1cccc2c(-c3cccnc3)coc12	-	.	.	.	.	-
CN(C)CCN1CCN(C2CN(Cc3ccc(F)cc3)S(=O)(=O)C2)CC1 (centres undefined)	-	.	.	.	.	-
CN(C)c1ccc(/C=C/C(=O)c2c(O)c3ccccc3oc2=O)cc1	-	.	.	-	-	-
CCOC(=O)c1cccc(N2C(N)=NC(N)=NC2(C)C)c1	67	-	-	-	-	-
CCOC(=O)CN1C(=O)SC(CC(=O)Nc2nccs2)C1=O (centres undefined)	60	-	-	-	-	-
O=C(Nc1nc(-c2ccc(F)c(F)c2)cs1)Nc1ccc(F)cc1F	-	.	.	.	-	-
COC(=O)CC1=NN(c2nc3ccccc3s2)C(=O)/C1=C/N(C)C	-	72	-	-	-	-
COc1ccc(/C=N/NC(=O)CC(=O)N/N=C/c2ccc(OC)cc2)cc1	-	-	-	-	-	-
COc1ccc([C@H]2C(C(=O)O)=C[C@@H](C(C)(C)C)N2S(=O)(=O)c2ccc(C)cc2)cc1OC	-	.	.	.	-	-
COc1ccccc1NC(=O)/C=C/c1ccc2c(c1)OCO2	-	61	-	-	-	-
O=C(c1cccs1)c1no[n+]([O-])c1C(=O)c1cccs1	92	-	-	-	-	-
COc1ccccc1OCc1nc2ccccc2[nH]1	-	-	-	-	-	-
O[C@@H]1C[C@H](c2ccc(Cl)cc2)N(Cc2cccs2)C[C@H]1n1cc(-c2ccc(F)cc2)nn1	-	.	.	.	.	-
SMILES	TRAIL sens C8	FLuc inhib CS	FLuc stim CS	PPC-1+TRAIL kill	MIN6 prolif	hiPSC survival
O=C(/C=C/c1ccccc1Cl)Nc1ccc2c(c1)C(=O)NC2=O	-	-	-	-	-	-
CCOC(=O)C1C(=O)CC(=O)C(C(=O)OCC)C1c1ccc(O)cc1 (centres undefined)	-	.	.	.	.	-
CC[C@@]1(C(=O)OC)N[C@H](CN(C)C(=O)Nc2ccc(Cl)cc2)[C@@H]2C(=O)N(Cc3ccccc3)C(=O)[C@@H]21	-	.	.	.	-	-
CCc1cc2c(=O)[nH]c(-c3ccccn3)nc2s1	52.7	-	-	59.7	-	-
CCN1CCN(CC(=O)N2N=C(c3cccs3)CC2c2ccc(OC)c(OC)c2)C(=O)C1=O (centres undefined)	-	-	-	-	-	-
CC(C)C[C@H](NC(=O)c1[nH]cnc1C(=O)N[C@@H](C)c1ccccc1)C(=O)OCc1ccccc1	-	.	.	-	-	-
Cn1c(-c2ccccc2)cnc1SCc1nc2ccccc2c(=O)[nH]1	-	61	-	-	-	-
O=C(/C=C/c1ccco1)Nc1ccccc1C(=O)O	48	80	-	-	-	-
CCOC(=O)C(C(=O)OCC)c1cc(Br)c2noc3c2c1C(=O)c1ccccc1-3	93	-	-	-	-	-
O=C(NO)c1cc(OCC(F)(F)F)ccc1OCC(F)(F)F	51	-	-	-	-	-
CC1(C)N=C(N)N=C(N)N1c1cccc(C(=O)O)c1	-	-	-	-	-	-
COc1ccc(CNC(C)C2COc3ccccc3O2)c(OC)c1 (centres undefined)	-	-	-	-	-	-
Cc1occc1C(=O)O/N=C(\N)c1ccc(Cl)cc1	87.0	.	.	-	-	-
CCCC(=O)Nc1ccc(-c2csc(N/N=C\c3ccncc3)n2)cc1	71	.	.	-	-	-

Source: PubChem BioAssay (Sanford-Burnham Center for Chemical Genomics)
